APP 5'UTR act – activators of APP 5'UTR luciferase reporter, primary screen, SH-SY5Y cells. SH-SY5Y APP 5'UTR luciferase reporter, luminescence; zero percent = DMSO vehicle wells. activation, % at 2 µM. actives 1% (n = 190,000). AID 1276, 2008;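 active means activation above a set limit, based on mean plus 3 SD of controls, cut at about 140% in these data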
FLuc act counter – FLuc activators, initial screening, artefact control for FLuc-dependent activation tests, biochemical, ATPlite luminescence; activation factor at 10 µM; Luciferin 4-monooxygenase (Photinus pyralis), P08659; AID 1027, 2008; ATPlite luciferase biochemical, 10 min; 0 = ATP-free wells, 1 = DMSO control; 200,000 tested, under 10 active;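 active means luciferase activation factor, scaled between plate controls, of at least 2 with compound at 10 µM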
Target sequence (P08659 whole entry, looked up): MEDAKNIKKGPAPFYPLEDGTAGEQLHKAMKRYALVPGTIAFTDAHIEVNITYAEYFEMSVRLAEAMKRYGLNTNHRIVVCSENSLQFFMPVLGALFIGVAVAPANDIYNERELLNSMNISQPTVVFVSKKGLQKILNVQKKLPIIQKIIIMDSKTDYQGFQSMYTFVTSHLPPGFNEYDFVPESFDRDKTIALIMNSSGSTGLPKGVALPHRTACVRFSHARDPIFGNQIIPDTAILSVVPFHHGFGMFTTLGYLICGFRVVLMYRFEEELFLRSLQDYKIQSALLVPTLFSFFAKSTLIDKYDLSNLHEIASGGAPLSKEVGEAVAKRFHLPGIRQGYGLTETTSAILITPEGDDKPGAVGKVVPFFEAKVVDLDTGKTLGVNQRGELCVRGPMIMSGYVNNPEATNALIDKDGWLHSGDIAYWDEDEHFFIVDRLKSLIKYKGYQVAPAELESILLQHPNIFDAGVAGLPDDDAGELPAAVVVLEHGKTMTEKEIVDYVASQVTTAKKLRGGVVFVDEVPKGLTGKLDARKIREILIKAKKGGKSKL
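Assay system: Luciferase/luciferin reagent mix; Medium: PBS as buffer for the ATP substrate; Dosing: test compounds dosed from 2 mM stocks in 100% DMSO; Times: 10 min, room temperature; Signal: luminescence from luciferase reaction; Read-out: luciferase activation; Controls: No-ATP low control, compound-free enzyme-plus-ATP high control.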
STAT1 act – STAT1 signaling activators, primary screen, cell-based, HTS, luciferase reporter. NIH 3T3 STAT1-luciferase reporter, IFN-gamma, luminescence; 100% = IFN-gamma alone, no compound. activation (% of control), % at 5.5 µM. actives 2.6% (n = 200,000);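 active means activation above the screen-wide mean activation plus 3 SD, cut at about 130% in these data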;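 further: raw ratio to IFN-gamma control signal so 100% means no change and 0% no light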
NF-kB expr up – activators of NF-kB expression in neurons, primary screen, cell-based, HTS; human neuronal cells, NF-kB reporter expression; active compounds read high; AID 1239, 2008; actives 1.6% (n = 190,000); fold change at 12.5 µM; in the data active means fold change above about 3.3
FLuc inhib CS – firefly luciferase enzyme inhibitors, primary screen, artefact control for luciferase-based inhibitor screens, biochemical, luminescence, ATPLite; 10 min; actives 1.5% (n = 200,000); AID 1006, 2008; inhibition, % at 10 µM; Luciferin 4-monooxygenase (Photinus pyralis), P08659;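 active means inhibition above about 50% when tested at 10 µM, limit read from the data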
An asterisk follows results filed as active; . = no result given. Compounds with a hit are over-represented: about 4.1% of the library has one in this group of screens.

SMILES	APP 5'UTR act	FLuc act counter	STAT1 act	NF-kB expr up	FLuc inhib CS
CC(C)COc1ccc(-c2nnc(-c3ccncc3)o2)cc1	34	0.9	136*	2.8	7
Cc1ccc(Nc2nnc(SCC3CCCCO3)s2)cc1 (stereo not drawn)	5	0.9	120	1.8	7
Cc1cccc(N(CC(=O)NCc2ccco2)C(=O)CCC(=O)Nc2nccs2)c1	-3	1	96	1	-4
O=C(NC(=S)NC1CCCCCC1)c1cncc(Br)c1	23	1	141*	2.1	1
N#Cc1c(/N=C/c2ccco2)sc2c1CCCCC2	11	0.1	138*	1.1	94*
N#Cc1cc2c(nc1SCc1ccncc1)CCC2	48	1	138*	1.6	2
CC(=O)NC(=O)c1ccc(-c2ccc(Cl)cc2)o1	7	0.6	110	1.4	36
C/C(=N\Nc1cccc([N+](=O)[O-])c1)c1ccccc1O	42	1	135*	1.8	0
O=S(=O)(Nc1ccc(Cl)cc1)c1ccc(N2CCOCC2)c(NC(=S)NCCN2CCOCC2)c1	-4	1.1	96	1.3	-6
COc1ccccc1NC(NC(=O)c1cccnc1)C(Cl)(Cl)Cl (stereo not drawn)	-5	1.1	105	.	-8
COc1ccc(/C=C/C(=O)c2c(C)nc3ccccn23)cc1	106	0.8	141*	1.7	19
CS(=O)(=O)N(CC(=O)Nc1ccccc1Cl)c1ccc(Cl)cc1	-4	1	103	1.4	-2
O=C(COC(=O)CC1CCCC1)Nc1ccc(OC(F)F)cc1	21	1	111	1.1	-1
Cc1ccc(OC(=O)c2cc(=O)c3ccccc3o2)cc1	6	0.5	105	1.1	45
Clc1cccc(Nc2nc(-c3ccncc3)cs2)c1	46	1	114	1.2	-4
Cc1ccccc1SCCNC(=O)CCc1ccccc1	2	1	149*	1.5	-4
COc1cc(/C=N/N=C2/C(=O)Nc3ccccc32)ccc1O	-6	0.1	96	1.4	94*
Cc1ccc(S/C=C\C(=O)c2ccccc2)cc1	144*	0.1	96	10*	91*
Cc1c(C(=O)OCC(=O)N2CC(C)OC(C)C2)oc2ccc(Br)cc12 (stereo not drawn)	6	1	95	1.1	-4
O=C(c1cc(Sc2ccc(Cl)cc2)nc2ccccc12)N1CCN(c2ccccn2)CC1	-4	1	99	0.86	3
O=C(/C=C/c1ccc2c(c1)OCO2)Nc1cccnc1	162*	0.1	128	0.99	87*
COc1cccc(-n2c(C)n[nH]c2=O)c1	8	1	97	0.92	-5
COc1cc(N=CC2=C(O)c3ccccc3C2=O)cc(OC)c1	25	1	148*	1.3	-2
O=C(/C=C/c1cccs1)Nc1nc(-c2ccccc2)cs1	29	1	114	1.3	4
O=C(NCc1cccnc1)C1CCCN(Cc2cnn(-c3ccccc3)c2-n2cccc2)C1 (stereo not drawn)	-26	1	95	1	-5
SMILES	APP 5'UTR act	FLuc act counter	STAT1 act	NF-kB expr up	FLuc inhib CS
Fc1ccccc1-c1ccc(/C=N/Nc2nc3ccccc3[nH]2)o1	74	0.1	108	2.9	93*
COc1ccc(S(=O)(=O)CCC(=O)Nc2cccc(OC)c2)cc1	-1	1	98	0.93	0
CCN(CC)c1ccc2cc(C(N)=O)c(=N)oc2c1	7	0.9	120	1.2	13
O=C(NC(=S)Nc1ccccc1[N+](=O)[O-])c1ccco1	-18	0.8	97	1.7	21
O=C(N/N=C/c1cccc(F)c1)c1c(O)c2c([nH]c1=O)CCCC2	142*	0.9	103	1.2	5
CCn1ccc(C(=O)Oc2ccc(C(C)C)cc2)n1	0	0.4	100	1.2	62*
COc1cccc(C(=O)Nc2ccc(N(C)C)cc2)c1OC	53	0.6	142*	2.1	42
Nc1nc(-c2ccccc2)cc(-c2ccccc2O)n1	4	1	91	1.4	-1
